Results from ChEMBL document CHEMBL1148105, “Bioactive metabolites from a marine-derived strain of the fungus Emericella variecolor” (2002).
Calls of active or inactive are those of the source. The rule behind the calls is not given here.

How the values were obtained:
[1] = test system: NCI-H322M; assay: Growth inhibition of human NCI-H322M cells; format: functional
In short: (§1)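 Tested in the NCI 60-cell-line screen using the standard NCI protocol, with concentrations up to 10^-4 M. Growth inhibition is reported as GI50 (M), taken from the NCI mean graphs.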

[2] = test system: SN12C; assay: Growth inhibition of human SN12C cells; format: functional
In short: (§2)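 Run in the NCI 60-cell-line screen under the standard NCI protocol. Cells were tested at concentrations up to 10^-4 M. Potency was expressed as GI50 (M), taken from the NCI mean-graph data.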

[3] = test system: BT-549; assay: Growth inhibition of human BT549 cells; format: functional; in short: as §1
[4] = test system: U-251; assay: Growth inhibition of human U251 cells; format: functional; in short: as §2
[5] = test system: HCT-15; assay: Growth inhibition of human HCT15 cells; format: functional; in short: as §1
[6] = test system: A498; assay: Growth inhibition of human A498 cells; format: functional; in short: as §1
[7] = test system: NCI-H226; assay: Growth inhibition of human NCI-H226 cells; format: functional; in short: as §1
[8] = test system: HOP-62; assay: Growth inhibition of human HOP62 cells; format: functional; in short: as §1
[9] = test system: SF-268; assay: Growth inhibition of human SF268 cells; format: functional; in short: as §2
[10] = test system: OVCAR-5; assay: Growth inhibition of human OVCAR5 cells; format: functional; in short: as §1
[11] = test system: COLO 205; assay: Growth inhibition of human COLO205 cells; format: functional; in short: as §1
[12] = test system: MDA-MB-231; assay: Growth inhibition of human MDA-MB-231 cells; format: functional; in short: as §1
[13] = test system: CAKI-1; assay: Growth inhibition of human Caki1 cells; format: functional; in short: as §1
[14] = test system: MOLT-4; assay: Growth inhibition of human MOLT4 cells; format: functional; in short: as §1
[15] = test system: HT-29; assay: Growth inhibition of human HT-29 cells; format: functional
[16] = test system: A549; assay: Growth inhibition of human A549 cells; format: functional
[17] = test system: Staphylococcus aureus; assay: Antimicrobial activity against Staphylococcus aureus at 100 ug/ml; format: functional, organism-based
[18] = Growth inhibition of human Hs 578T cells; format: functional; in short: as §1
[19] = test system: UACC-257; assay: Growth inhibition of human UACC257 cells; format: functional; in short: as §2
[20] = test system: NCI-H522; assay: Growth inhibition of human NCI-H522 cells; format: functional; in short: as §1
[21] = test system: SK-MEL-5; assay: Growth inhibition of human SK-MEL-5 cells; format: functional; in short: as §2
[22] = test system: MDA-N; assay: Growth inhibition of human MDA-N cells; format: functional; in short: as §1
[23] = test system: ACHN; assay: Growth inhibition of human ACHN cells; format: functional; in short: as §1
[24] = test system: Enterococcus faecalis; assay: Antimicrobial activity against Enterococcus faecalis at 100 ug/ml; format: functional, organism-based
[25] = test system: Escherichia coli; assay: Antimicrobial activity against Escherichia coli at 100 ug/ml; format: functional, organism-based
[26] = test system: T47D; assay: Growth inhibition of human T47D cells; format: functional; in short: as §2
[27] = test system: RXF 393; assay: Growth inhibition of human RXF393 cells; format: functional; in short: as §2
[28] = test system: HL-60(TB); assay: Growth inhibition of human HL-60(TB) cells; format: functional
In short: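 Run in the NCI 60-cell line panel using the standard NCI protocol. The value is reported as GI50 in molar units, with 10^-4 M the top concentration examined.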

[29] = test system: Salmonella typhimurium; assay: Antimicrobial activity against Salmonella Typhimurium at 100 ug/ml; format: functional, organism-based; conditions: Salmonella enterica subsp. enterica serovar Typhimurium
[30] = test system: SNB-19; assay: Growth inhibition of human SNB19 cells; format: functional; in short: as §2
[31] = test system: MDA-MB-435; assay: Growth inhibition of human MDA-MB-435 cells; format: functional; in short: as §1
[32] = test system: PC-3; assay: Growth inhibition of human PC3 cells; format: functional; in short: as §2
[33] = test system: SK-MEL-2; assay: Growth inhibition of human SK-MEL-2 cells; format: functional; in short: as §2
[34] = test system: SK-OV-3; assay: Growth inhibition of human SKOV3 cells; format: functional; in short: as §2
[35] = test system: 786-0; assay: Growth inhibition of human 786-0 cells; format: functional; in short: as §1
[36] = test system: SW-620; assay: Growth inhibition of human SW620 cells; format: functional; in short: as §2
[37] = test system: SK-MEL-28; assay: Growth inhibition of human SK-MEL-28 cells; format: functional; in short: as §2
[38] = test system: NCI-H23; assay: Growth inhibition of human NCI-H23 cells; format: functional; in short: as §1
[39] = test system: EKVX; assay: Growth inhibition of human EKVX cells; format: functional; in short: as §1
[40] = test system: Malme-3M; assay: Growth inhibition of human MALME-3M cells; format: functional; in short: as §1
[41] = test system: Candida albicans; assay: Antimicrobial activity against Candida albicans at 100 ug/ml; format: functional, organism-based
[42] = test system: SF-295; assay: Growth inhibition of human SF295 cells; format: functional; in short: as §2
[43] = read-out: pLC50 (the source's name) (converted)

COc1cccc(/C=C/[C@H]2O[C@@H](C)[C@H](O)[C@@H]2O)c1CO [VARITRIOL]
GI50 [1]: > 100 µM
CC50 [1, 43]: > 100 µM
TGI ([1]; read-out: pTGI): > 100 µM
GI50 [2]: > 100 µM
CC50 [2, 43]: > 100 µM
TGI ([2]; read-out: pTGI): > 100 µM
GI50 [3]: > 100 µM
CC50 [3, 43]: > 100 µM
TGI ([3]; read-out: pTGI): > 100 µM
GI50 [4]: > 100 µM
CC50 [4, 43]: > 100 µM
TGI ([4]; read-out: pTGI): > 100 µM
GI50 [5]: > 100 µM
CC50 [5, 43]: > 100 µM
TGI ([5]; read-out: pTGI): > 100 µM
GI50 [6]: > 100 µM
CC50 [6, 43]: > 100 µM
TGI ([6]; read-out: pTGI): > 100 µM
GI50 [7]: > 100 µM
CC50 [7, 43]: > 100 µM
TGI ([7]; read-out: pTGI): > 100 µM
GI50 [8]: > 100 µM
CC50 [8, 43]: > 100 µM
TGI ([8]; read-out: pTGI): > 100 µM
GI50 [9]: > 100 µM
CC50 [9, 43]: > 100 µM
TGI ([9]; read-out: pTGI): > 100 µM
GI50 [10]: 67.6 µM
CC50 [10, 43]: > 100 µM
TGI ([10]; read-out: pTGI): > 100 µM
GI50 [11]: 95.5 µM
CC50 [11, 43]: > 100 µM
TGI ([11]; read-out: pTGI): > 100 µM
GI50 [12]: > 100 µM
CC50 [12, 43]: > 100 µM
TGI ([12]; read-out: pTGI): > 100 µM
GI50 [13]: > 100 µM
CC50 [13, 43]: > 100 µM
TGI ([13]; read-out: pTGI): > 100 µM
GI50 [14]: > 100 µM
CC50 [14, 43]: > 100 µM
TGI ([14]; read-out: pTGI): > 100 µM
GI50 [15]: > 100 µM
CC50 [15, 43]: > 100 µM
TGI ([15]; read-out: pTGI): > 100 µM
GI50 [16]: > 100 µM
CC50 [16, 43]: > 100 µM
TGI ([16]; read-out: pTGI): > 100 µM
Activity [17]: inactive
GI50 [18]: > 100 µM
CC50 [18, 43]: > 100 µM
TGI ([18]; read-out: pTGI): > 100 µM
GI50 [19]: > 100 µM
CC50 [19, 43]: > 100 µM
TGI ([19]; read-out: pTGI): > 100 µM
GI50 [20]: > 100 µM
CC50 [20, 43]: > 100 µM
TGI ([20]; read-out: pTGI): > 100 µM
GI50 [21]: > 100 µM
CC50 [21, 43]: > 100 µM
TGI ([21]; read-out: pTGI): > 100 µM
GI50 [22]: > 100 µM
CC50 [22, 43]: > 100 µM
TGI ([22]; read-out: pTGI): > 100 µM
GI50 [23]: > 100 µM
CC50 [23, 43]: > 100 µM
TGI ([23]; read-out: pTGI): > 100 µM
Activity [24]: inactive
Activity [25]: inactive
GI50 [26]: 0.209 µM
CC50 [26, 43]: > 100 µM
TGI ([26]; read-out: pTGI (converted)): 1.05 µM
GI50 [27]: 0.162 µM
CC50 [27, 43]: > 100 µM
TGI ([27]; read-out: pTGI (converted)): 0.933 µM
GI50 [28]: 25.1 µM
CC50 [28, 43]: > 100 µM
TGI ([28]; read-out: pTGI): > 100 µM
Activity [29]: inactive
GI50 [30]: 91.2 µM
CC50 [30, 43]: > 100 µM
TGI ([30]; read-out: pTGI): > 100 µM
GI50 [31]: > 100 µM
CC50 [31, 43]: > 100 µM
TGI ([31]; read-out: pTGI): > 100 µM
GI50 [32]: > 100 µM
CC50 [32, 43]: > 100 µM
TGI ([32]; read-out: pTGI): > 100 µM
GI50 [33]: > 100 µM
CC50 [33, 43]: > 100 µM
TGI ([33]; read-out: pTGI): > 100 µM
GI50 [34]: > 100 µM
CC50 [34, 43]: > 100 µM
TGI ([34]; read-out: pTGI): > 100 µM
GI50 [35]: > 100 µM
CC50 [35, 43]: > 100 µM
TGI ([35]; read-out: pTGI): > 100 µM
GI50 [36]: > 100 µM
CC50 [36, 43]: > 100 µM
TGI ([36]; read-out: pTGI): > 100 µM
GI50 [37]: > 100 µM
CC50 [37, 43]: > 100 µM
TGI ([37]; read-out: pTGI): > 100 µM
GI50 [38]: > 100 µM
CC50 [38, 43]: > 100 µM
TGI ([38]; read-out: pTGI): > 100 µM
GI50 [39]: > 100 µM
CC50 [39, 43]: > 100 µM
TGI ([39]; read-out: pTGI): > 100 µM
GI50 [40]: > 100 µM
CC50 [40, 43]: > 100 µM
TGI ([40]; read-out: pTGI): > 100 µM
Activity [41]: inactive
GI50 [42]: > 100 µM
CC50 [42, 43]: > 100 µM
TGI ([42]; read-out: pTGI): > 100 µM
